Laboratory results published in ChEMBL document CHEMBL3627689, “Structural design, synthesis and pharmacological evaluation of 4-thiazolidinones against Trypanosoma cruzi” (Bioorg Med Chem, 2015).
The source made the active and inactive calls. The rule behind the calls is not given here.

Key:
Leishmania = assay: Antiparasitic activity against Leishmania; assay type: functional
Trypanosoma cruzi [1] = assay: Antichagasic activity against Trypanosoma cruzi; assay type: functional
[2] = Cytotoxicity against mouse J774 cells assessed as cell viability after 72 hrs by Alamar Blue assay; assay type: cell-based
Procedure, shortened: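 J774 macrophages were plated at 5 × 10⁴ cells/mL in RPMI + 10% FBS with gentamycin and grown 24 h at 37 °C, 5% CO₂. Compounds in DMSO (final <1%) were added at six concentrations (0.41–100 µM) in triplicate for 72 h. Viability was read by AlamarBlue at 570/600 nm after 6 h. CC50 came from three independent experiments, with gentian violet as positive control.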

[3] = Selectivity index, ratio of CC50 for mouse J774 cells to IC50 for bloodstream trypomastigote stage of Trypanosoma cruzi Y
[4] = target: Cruzipain (Trypanosoma cruzi) (UniProt P25779); assay: Competitive inhibition of Trypanosoma cruzi Cruzain using Z-FR-AMC as substrate at 100 uM preincubated for 10 mins followed by substrate addition measured every 12 secs for 5 mins by fluorescence assay relative to control
Trypanosoma cruzi [5] = assay: Antiparasitic activity against bloodstream trypomastigote stage of Trypanosoma cruzi Y assessed as parasite viability after 24 hrs by Neubauer chamber analysis; assay type: functional, organism-based
Procedure, shortened: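 Y strain bloodstream trypomastigotes were harvested from infected LLC-MK2 cell supernatants. They were exposed to compounds at five concentrations for 24 h at 37 °C, 5% CO₂. Viable parasites were counted in a Neubauer chamber by motility. Inhibition was calculated relative to untreated cultures, and IC50 was derived by non-linear regression.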

Trypanosoma cruzi [6] = assay: Antiparasitic activity against amastigote stage of Trypanosoma cruzi Y in BALB/c mouse macrophages assessed as decrease in number of infected cells at 50 uM incubated for 6 hrs by Giemsa staining-based optical microscopic analysis; assay type: functional, organism-based
Procedure, shortened: (§1)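 Thioglycolate-elicited peritoneal macrophages from BALB/c mice, 2 × 10⁵ cells/well on coverslips in RPMI + 10% FBS for 24 h, then infected with Y strain trypomastigotes (10 per macrophage) for 2 h. Free parasites washed off. Compounds added at 50 µM for 6 h, medium replaced, 3 days further culture. Methanol fixation, Giemsa staining, 100 cells counted per slide. Triplicate, two independent experiments.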

Trypanosoma cruzi [7] = assay: Potency index, ratio of benznidazole IC50 to compound IC50 for bloodstream trypomastigote stage of Trypanosoma cruzi Y; assay type: functional
Trypanosoma cruzi [8] = assay: Potency index, ratio of benznidazole IC50 to compound IC50 for amastigote stage of Trypanosoma cruzi Y in BALB/c mouse macrophages; assay type: functional
Trypanosoma cruzi [9] = assay: Antiparasitic activity against amastigote stage of Trypanosoma cruzi Y in BALB/c mouse macrophages assessed as decrease in number of intracellular amastigotes at 50 uM incubated for 6 hrs by Giemsa staining-based optical microscopic analysis; assay type: functional, organism-based; procedure, shortened: as §1
Trypanosoma cruzi [10] = assay: Antiparasitic activity against amastigote stage of Trypanosoma cruzi Y in BALB/c mouse macrophages assessed as decrease in number of intracellular amastigotes incubated for 6 hrs by Giemsa staining-based optical microscopic analysis; assay type: functional, organism-based
Procedure, shortened: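 Peritoneal BALB/c macrophages (thioglycolate-elicited) were infected with Y strain trypomastigotes at 10:1 for 2 h and washed. Compounds at five concentrations (1–50 µM) were applied for 6 h, followed by fresh medium and 3 days of culture. Amastigotes per 100 macrophages were counted after Giemsa staining.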

Trypanosoma cruzi [11] = assay: Antiparasitic activity against bloodstream trypomastigote stage of Trypanosoma cruzi Y infected in BALB/c mouse assessed as increase in survival rate by measuring mortality at 100 mg/kg, po qd administered for 5 days measured until 30 days; assay type: functional, organism-based
Procedure, shortened: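 Female BALB/c mice (6 per group) were infected with 10⁴ Y strain trypomastigotes. From day 5 post-infection they received 100 mg/kg orally once daily for 5 days. Controls were vehicle (untreated infected) and benznidazole 100 mg/kg. Survival was followed for 30 days after infection in one experiment.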

Mus musculus = assay: Toxicity in BALB/c mouse infected with bloodstream trypomastigote stage of Trypanosoma cruzi Y assessed as body weight loss at 100 mg/kg, po qd administered for 5 days; assay type: organism-based; details: in vivo, 120 h
Trypanosoma cruzi [12] = assay: Antiparasitic activity against bloodstream trypomastigote stage of Trypanosoma cruzi Y infected in BALB/c mouse assessed as reduction of parasitemia at 100 mg/kg, po qd administered for 5 days measured on day 12 post infection relative to vehicle-treated control; assay type: functional; parameters: scale not given: the % may be the effect or the level left
Procedure, shortened: (§2)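 Female BALB/c mice (6 per group, randomized) were infected with 10⁴ Y strain trypomastigotes. They were dosed orally at 100 mg/kg once daily for 5 days starting day 5 post-infection. Parasitemia was counted as trypomastigotes in fresh blood. Reduction = (vehicle mean − treated mean)/vehicle mean × 100%.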

Trypanosoma cruzi [13] = assay: Antiparasitic activity against bloodstream trypomastigote stage of Trypanosoma cruzi Y infected in BALB/c mouse assessed as reduction of parasitemia at 100 mg/kg, po qd administered for 5 days measured on day 10 post infection relative to vehicle-treated control; assay type: functional; parameters: scale not given: the % may be the effect or the level left; procedure, shortened: as §2

Sequence of Cruzipain (Trypanosoma cruzi) (P25779 123-467 limits assumed): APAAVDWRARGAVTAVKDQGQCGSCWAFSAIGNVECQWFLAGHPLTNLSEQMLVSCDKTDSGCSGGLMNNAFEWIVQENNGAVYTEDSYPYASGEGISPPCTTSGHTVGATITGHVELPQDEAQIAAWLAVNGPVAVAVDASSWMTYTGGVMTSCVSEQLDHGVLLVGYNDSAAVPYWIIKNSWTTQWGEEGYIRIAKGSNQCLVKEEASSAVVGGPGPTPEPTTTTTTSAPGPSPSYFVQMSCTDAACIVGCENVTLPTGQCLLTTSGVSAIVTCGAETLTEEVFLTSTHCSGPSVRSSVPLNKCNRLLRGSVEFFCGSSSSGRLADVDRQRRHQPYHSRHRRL

SMILES | CC50 at 72 h [2] [µM] | Ratio CC50/IC50 [3] | inhibition [4] [%] | IC50 (Trypanosoma cruzi [5]) [µM] | further results
O=C(N[C@@H](Cn1ccnc1)c1ccc(-c2ccc(F)cc2)cc1F)c1ccc(-c2nnc(-c3ccccc3)o2)cc1 | – | – | – | – | Activity (Leishmania): 89%; Activity (Trypanosoma cruzi [1]): 100%
CN(C)c1ccc(C(=C2C=CC(=[N+](C)C)C=C2)c2ccc(N(C)C)cc2)cc1 [GENTIAN VIOLET] | 0.45 | – | – | – | –
C/C(=N\N=C1/NC(=O)C(C)S1)c1ccc(Cl)c(Cl)c1 (stereo not drawn) | > 100 | >2 | 49 | 49.5 | –
CCC1S/C(=N/N=C(\C)c2ccc(Cl)c(Cl)c2)N(c2ccccc2)C1=O (stereo not drawn) | 23.3 | 8 | 24 | 2.9 | Activity (Trypanosoma cruzi [6]): Active; Ratio IC50 (Trypanosoma cruzi [7]): 3; Ratio IC50 (Trypanosoma cruzi [8]): 4; Activity (Trypanosoma cruzi [9]): Active; IC50 (Trypanosoma cruzi [10]): 3.2 µM
C/C(=N\N=C1/NC(=O)C(c2ccccc2)S1)c1ccc(Cl)c(Cl)c1 (stereo not drawn) | 96.9 | – | 61 | > 50 | –
C/C(=N\N=C1\SCC(=O)N1c1ccccc1)c1ccc(Cl)c(Cl)c1 | > 100 | – | 43 | > 50 | –
C/C(=N\N=C1\SC(c2ccccc2)C(=O)N1C)c1ccc(Cl)c(Cl)c1 (stereo not drawn) | 97.6 | – | 29 | 41.5 | –
C/C(=N\N=C1\SC(C(C)C)C(=O)N1c1ccccc1)c1ccc(Cl)c(Cl)c1 (stereo not drawn) | > 100 | >58 | 23 | 1.7 | Activity (Trypanosoma cruzi [11]): Active; Activity (Trypanosoma cruzi [6]): Active; Activity (Mus musculus): Non-toxic; Activity (Trypanosoma cruzi [12]): 97.1%; Activity (Trypanosoma cruzi [13]): 86.7%; Ratio IC50 (Trypanosoma cruzi [7]): 6; Ratio IC50 (Trypanosoma cruzi [8]): 4; Activity (Trypanosoma cruzi [9]): Active; IC50 (Trypanosoma cruzi [10]): 3.1 µM
C/C(=N\N=C1/NC(=O)CS1)c1ccc(Cl)c(Cl)c1 | 76.5 | – | 54 | > 50 | –
C/C(=N\N=C1\SCC(=O)N1C)c1ccc(Cl)c(Cl)c1 | > 100 | – | 0 | > 50 | –
CCC1S/C(=N/N=C(\C)c2ccc(Cl)c(Cl)c2)N(C)C1=O (stereo not drawn) | > 100 | >2 | 20 | 48.5 | –
